Results: ChEMBL document CHEMBL3525900, “Pharmacokinetics, distribution, and metabolism of [14C]sunitinib in rats, monkeys, and humans” (Drug Metab Dispos, 2012)

Columns and labels:
[1] = test system: Cynomolgus monkey; assay: AUC (0 to infinity) as total radioactivity in female cynomolgus monkey plasma at 6 mg/kg, po administered as single dose by LC/MS/MS analysis; format: ADME, organism-based, Macaca fascicularis; set-up: time infinity, dose 6 mg/kg, dosed compound name [14C]Sunitinib, route oral; settings: in vivo
Outline: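 Cynomolgus monkeys of both sexes received one oral gavage of [14C]sunitinib L-malate at 6 mg/kg (37 µCi/kg). Femoral-vein blood was taken into heparin from 0.5 to 336 h. Plasma was kept cold and protected from light, then stored at -80 °C. Total radioactivity was by scintillation counting and sunitinib by methanol-extraction LC-MS-MS. Cmax was from raw data, t½ from the log-linear terminal slope, AUC(0-∞) by linear trapezoidal rule.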

[2] = test system: Cynomolgus monkey; assay: Tmax as total radioactivity in male cynomolgus monkey plasma at 6 mg/kg, po administered as single dose by LC/MS/MS analysis; format: ADME, organism-based, Macaca fascicularis; set-up: dose 6 mg/kg, dosed compound name [14C]Sunitinib, route oral; settings: in vivo
[3] = Drug concentration in female albino rat lymph node assessed as radioactivity per gram of tissue at 20 mg/kg administered as single dose via gastric gavage measured after 3 hrs by autoradiographic analysis; format: ADME, organism-based; set-up: dose 20 mg/kg, dosed compound name [14C]Sunitinib; settings: in vivo, po
Outline: (§1)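 Sprague Dawley albino rats, ca 7-8 weeks old, dosed once by gastric gavage with [14C]sunitinib L-malate (15 mg freebase/kg, 100 µCi/kg). One male and one female killed by CO2 at 3, 6, 24, 72 and 168 h. Carcasses frozen in solid CO2/hexane, embedded and cut into 30 µm sagittal sections, then freeze-dried. Radioactivity quantified by whole-body autoradiography against standards by regression, background subtracted.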

[4] = test system: Lung; assay: Drug concentration in male Lister Hooded pigmented rat lung assessed as radioactivity per gram of tissue at 20 mg/kg administered as single dose via gastric gavage measured after 24 hrs by autoradiographic analysis; format: ADME, organism-based; set-up: dose 20 mg/kg, dosed compound name [14C]Sunitinib; settings: in vivo, po
[5] = Drug concentration in male Lister Hooded pigmented rat pituitary gland assessed as radioactivity per gram of tissue at 20 mg/kg administered as single dose via gastric gavage measured after 24 hrs by autoradiographic analysis; format: ADME, organism-based; set-up: dose 20 mg/kg, dosed compound name [14C]Sunitinib; settings: in vivo, po
[6] = test system: Zone of skin; assay: Drug concentration in male Lister Hooded pigmented rat abdomen skin assessed as radioactivity per gram of tissue at 20 mg/kg administered as single dose via gastric gavage measured after 24 hrs by autoradiographic analysis; format: ADME, organism-based; set-up: dose 20 mg/kg, dosed compound name [14C]Sunitinib; settings: in vivo, po
[7] = test system: Heart; assay: Drug concentration in male albino rat heart assessed as radioactivity per gram of tissue at 20 mg/kg administered as single dose via gastric gavage measured after 6 hrs by autoradiographic analysis; format: ADME, organism-based; set-up: dose 20 mg/kg, dosed compound name [14C]Sunitinib; settings: in vivo, po
[8] = test system: Small intestine; assay: Drug concentration in male albino rat small intestine assessed as radioactivity per gram of tissue at 20 mg/kg administered as single dose via gastric gavage measured after 6 hrs by autoradiographic analysis; format: ADME, organism-based; set-up: dose 20 mg/kg, dosed compound name [14C]Sunitinib; settings: in vivo, po
[9] = Drug concentration in female albino rat salivary gland assessed as radioactivity per gram of tissue at 20 mg/kg administered as single dose via gastric gavage measured after 6 hrs by autoradiographic analysis; format: ADME, organism-based; set-up: dose 20 mg/kg, dosed compound name [14C]Sunitinib; settings: in vivo, po
[10] = test system: Adrenal; assay: Drug concentration in female albino rat adrenal assessed as radioactivity per gram of tissue at 20 mg/kg administered as single dose via gastric gavage measured after 6 hrs by autoradiographic analysis; format: ADME, organism-based; set-up: dose 20 mg/kg, dosed compound name [14C]Sunitinib; settings: in vivo, po
Outline: (§2)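 Sprague Dawley (albino) rats, ca 7-8 weeks old, received a single gastric-gavage dose of [14C]sunitinib L-malate at 20 mg/kg (15 mg freebase/kg, 100 µCi/kg). One animal per sex killed by CO2 at 3, 6, 24, 72 and 168 h, then frozen in CO2/hexane. 30 µm sagittal sections were cut and freeze-dried. Radioactivity per gram quantified by whole-body autoradiography using regression against standards. LOQ 0.04–0.06 µg freebase equiv/g.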

[11] = Drug concentration in male Lister Hooded pigmented rat uveal tract assessed as radioactivity per gram of tissue at 20 mg/kg administered as single dose via gastric gavage measured after 72 hrs by autoradiographic analysis; format: ADME, organism-based; set-up: dose 20 mg/kg, dosed compound name [14C]Sunitinib; settings: in vivo, po
[12] = test system: Adrenal; assay: Drug concentration in male Lister Hooded pigmented rat adrenal assessed as radioactivity per gram of tissue at 20 mg/kg administered as single dose via gastric gavage measured after 168 hrs by autoradiographic analysis; format: ADME, organism-based; set-up: dose 20 mg/kg, dosed compound name [14C]Sunitinib; settings: in vivo, po
[13] = test system: Kidney; assay: Drug concentration in female albino rat kidney assessed as radioactivity per gram of tissue at 20 mg/kg administered as single dose via gastric gavage measured after 168 hrs by autoradiographic analysis; format: ADME, organism-based; set-up: dose 20 mg/kg, dosed compound name [14C]Sunitinib; settings: in vivo, po; outline: as §1
[14] = test system: Zone of skin; assay: Drug concentration in female albino rat abdomen skin assessed as radioactivity per gram of tissue at 20 mg/kg administered as single dose via gastric gavage measured after 168 hrs by autoradiographic analysis; format: ADME, organism-based; set-up: dose 20 mg/kg, dosed compound name [14C]Sunitinib; settings: in vivo, po; outline: as §2
[15] = test system: Adrenal; assay: Drug concentration in female Lister Hooded pigmented rat adrenal assessed as radioactivity per gram of tissue at 20 mg/kg administered as single dose via gastric gavage measured after 24 hrs by autoradiographic analysis; format: ADME, organism-based; set-up: dose 20 mg/kg, dosed compound name [14C]Sunitinib; settings: in vivo, po
Outline: (§3)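 Pigmented Lister Hooded rats, 7-8 weeks old, received [14C]sunitinib L-malate by gavage at 20 mg/kg (15 mg freebase/kg, 100 µCi/kg). One rat per sex was killed by CO2 at each of 24, 72, 168 and 336 h. Carcasses were frozen in solid CO2/hexane and cut into 30 µm sagittal sections, then freeze-dried. Tissue radioactivity was quantified by whole-body autoradiography calibrated against standards by regression (LOQ 0.04–0.06 µg eq/g).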

[16] = Drug concentration in female albino rat bone marrow assessed as radioactivity per gram of tissue at 20 mg/kg administered as single dose via gastric gavage measured after 72 hrs by autoradiographic analysis; format: ADME, organism-based; set-up: dose 20 mg/kg, dosed compound name [14C]Sunitinib; settings: in vivo, po; outline: as §2
[17] = test system: Adrenal; assay: Drug concentration in male albino rat adrenal assessed as radioactivity per gram of tissue at 20 mg/kg administered as single dose via gastric gavage measured after 24 hrs by autoradiographic analysis; format: ADME, organism-based; set-up: dose 20 mg/kg, dosed compound name [14C]Sunitinib; settings: in vivo, po
[18] = Drug concentration in male albino rat eye assessed as radioactivity per gram of tissue at 20 mg/kg administered as single dose via gastric gavage measured after 24 hrs by autoradiographic analysis; format: ADME, organism-based; set-up: dose 20 mg/kg, dosed compound name [14C]Sunitinib; settings: in vivo, po
[19] = Drug concentration in female Lister Hooded pigmented rat skeletal muscle assessed as radioactivity per gram of tissue at 20 mg/kg administered as single dose via gastric gavage measured after 24 hrs by autoradiographic analysis; format: ADME, organism-based; set-up: dose 20 mg/kg, dosed compound name [14C]Sunitinib; settings: in vivo, po
Outline: (§4)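 Lister Hooded (pigmented) rats, ca 7-8 weeks old, acclimated 7 days, given [14C]sunitinib L-malate by gastric gavage at 20 mg/kg (15 mg freebase/kg, 100 µCi/kg). One male and one female killed by CO2 at 24, 72, 168 and 336 h. Carcasses frozen in solid CO2/hexane and embedded in frozen cellulose. 30 µm sagittal cryosections were freeze-dried. Tissue radioactivity measured by quantitative whole-body autoradiography against calibration standards, with background subtracted.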

[20] = test system: Spleen; assay: Drug concentration in female Lister Hooded pigmented rat spleen assessed as radioactivity per gram of tissue at 20 mg/kg administered as single dose via gastric gavage measured after 72 hrs by autoradiographic analysis; format: ADME, organism-based; set-up: dose 20 mg/kg, dosed compound name [14C]Sunitinib; settings: in vivo, po; outline: as §4
[21] = test system: Adrenal; assay: Drug concentration in female Lister Hooded pigmented rat adrenal assessed as radioactivity per gram of tissue at 20 mg/kg administered as single dose via gastric gavage measured after 168 hrs by autoradiographic analysis; format: ADME, organism-based; set-up: dose 20 mg/kg, dosed compound name [14C]Sunitinib; settings: in vivo, po; outline: as §3
[22] = Drug concentration in female Lister Hooded pigmented rat eye assessed as radioactivity per gram of tissue at 20 mg/kg administered as single dose via gastric gavage measured after 168 hrs by autoradiographic analysis; format: ADME, organism-based; set-up: dose 20 mg/kg, dosed compound name [14C]Sunitinib; settings: in vivo, po; outline: as §4

- AUC [1]: 5692 ng.Eq.hr/ml
- Tmax [2]: 8 h
- Radiolabel recovery [3]: 12.39 ugequiv
- Radiolabel recovery [4]: 1.55 ugequiv
- Radiolabel recovery [5]: 7.71 ugequiv
- Radiolabel recovery [6]: 5.57 ugequiv
- Radiolabel recovery [7]: 4.61 ugequiv
- Radiolabel recovery [8]: 5.54 ugequiv
- Radiolabel recovery [9]: 23.1 ugequiv
- Radiolabel recovery [10]: 26.74 ugequiv
- Radiolabel recovery [11]: 147.37 ugequiv
- Radiolabel recovery [12]: 0.74 ugequiv
- Radiolabel recovery [13]: 0.09 ugequiv
- Radiolabel recovery [14]: 0.26 ugequiv
- Radiolabel recovery [15]: 3.59 ugequiv
- Radiolabel recovery [16]: 0.1 ugequiv
- Radiolabel recovery [17]: 4.11 ugequiv
- Radiolabel recovery [18]: 0.08 ugequiv
- Radiolabel recovery [19]: 0.25 ugequiv
- Radiolabel recovery [20]: 0.23 ugequiv
- Radiolabel recovery [21]: 0.35 ugequiv
- Radiolabel recovery [22]: 73.04 ugequiv
SMILES: CCN(CC)CCNC(=O)c1c(C)[nH]c(/[14CH]=C2\C(=O)Nc3ccc(F)cc32)c1C.O=C(O)C[C@H](O)C(=O)O
